Measured values collected from several papers.
Each line is one published result; the experiments were not run side by side.
SLC6A2: Sodium-dependent noradrenaline transporter (SLC6A2, Homo sapiens, UniProt P23975)
Oprk1: Kappa-type opioid receptor (Oprk1, Mus musculus, UniProt P33534)
CES2: Cocaine esterase (CES2, Homo sapiens, UniProt O00748)
FPR1: fMet-Leu-Phe receptor (FPR1, Homo sapiens, UniProt P21462)

| Compound | target | test | conditions | quantity | value |
| --- | --- | --- | --- | --- | --- |
| CCOC(=O)[C@@]12C[C@@H]1[C@@H](n1cnc3c(NCCCCCc4ccccc4)nc(I)nc31)[C@H](O)[C@@H]2O | SLC6A2 | ligand displacement, radioligand |  | Ki | 4.6 µM |
| CC(C)[C@H](CN1CCc2ccccc2C1)NC(=O)c1ccc([N+](=O)[O-])s1 | Oprk1 | ligand displacement, radioligand |  | Ki | 9.3 µM |
| O=C(c1ccc(OCCN2CCCCC2)cc1)c1c(-c2ccc(O)cc2)sc2cc(O)ccc12 | CES2 | enzyme activity, inhibitor, fluorescence | with preincubation | IC50 | > 100 µM |
| CCOC(=O)[C@@]12C[C@@H]1[C@@H](n1ccc3c(NCCCCc4ccccc4)nc(C#Cc4ccccc4)nc31)[C@H](O)[C@@H]2O | SLC6A2 | ligand displacement, radioligand |  | Ki | 1.5 µM |
| COc1cc2c(cc1OC)C(=O)/C(=C/c1ccc3ccccc3c1)C2 | CES2 | enzyme activity, inhibitor, fluorescence | with preincubation | IC50 | 10.4 µM |
| N#Cc1ccc(C[C@H](Nc2nnc(-c3cccc(Br)c3)o2)C(=O)N2CCc3ccccc32)cc1 | FPR1 | calcium signal, agonist |  | EC50 | 27 µM |
| CC(C)[C@@H](CN1CCc2ccccc2C1)NC(=O)c1cccc(-c2cccnc2)c1 | Oprk1 | ligand displacement, radioligand |  | Ki | 6.15 µM |
| CC(=O)N[C@@H](C)c1cc(Cl)ccc1C1CCN(C(=O)[C@@H]2CN(C(C)(C)C)C[C@H]2c2ccc(F)cc2F)CC1 | Melanocortin receptor 4 (MC4R, Homo sapiens, UniProt P32245) | cAMP, agonist |  | EC50 | 0.0078 µM |
| CN1C(=O)C(c2c(-c3ccc(Cl)cc3)[nH]c3c2c(=O)[nH]c(=O)n3C)c2ccccc21 (centres unmarked) | WD repeat-containing protein 91 (Homo sapiens, UniProt A4D1P6) | binding, SPR |  | Kd | 2 µM |
| CNc1nc(C#Cc2ccc(Cl)s2)nc2c1ncn2[C@H]1[C@H](O)[C@H](O)[C@]2(C(=O)OC)C[C@H]12 | SLC6A2 | ligand displacement, radioligand |  | EC50 | 0.75 µM |
| COc1cc2c(cc1OC)C(=O)/C(=C/c1ccccc1N1CCCC1)C2 | CES2 | enzyme activity, inhibitor, fluorescence | with preincubation | IC50 | 0.72 µM |
| CCOC(=O)[C@@]12C[C@@H]1[C@@H](n1cnc3c(Nc4ccccc4)nc(C#Cc4ccc(Cl)s4)nc31)[C@H](O)[C@@H]2O | SLC6A2 | ligand displacement, radioligand |  | Ki | 2.3 µM |
| NCC(=O)O | ltaA (Aeromonas jandaei, UniProt O07051) | binding, absorbance |  | Kd | 11000 µM |
| CCOC(=O)[C@@]12C[C@@H]1[C@@H](n1cnc3c(NCCCCCc4ccccc4)nc(C#Cc4ccc(Cl)s4)nc31)[C@H](O)[C@@H]2O | SLC6A2 | ligand displacement, radioligand |  | Ki | 0.82 µM |
| CCCCC[C@H](O)/C=C/[C@H]1C(=O)C[C@H](O)[C@@H]1C/C=C\CCCC(=O)O | Prostaglandin D2 receptor (PTGDR, Homo sapiens, UniProt Q13258) | G protein activation, agonist, BRET |  | EC50 | 0.00646 µM |
| N#Cc1ccc(C[C@@H](Nc2c(Nc3ccc(Br)cc3)c(=O)c2=O)C(=O)N2CCc3ccccc32)cc1 | FPR1 | calcium signal, agonist |  | EC50 | 32.8 µM |
| CN1C(C(=O)Nc2ccccn2)=C(O)c2ccccc2S1(=O)=O | CES2 | enzyme activity, inhibitor, fluorescence | with preincubation | IC50 | > 100 µM |
| CC(C)[C@@H](CN1CCc2ccccc2C1)NC(=O)c1cccc(-c2ccc(F)cc2)c1 | Oprk1 | ligand displacement, radioligand |  | Ki | 13 µM |
| CNc1nc(C#Cc2ccc(Cl)s2)nc2c1ncn2[C@H]1[C@H](O)[C@H](O)[C@]2(CC#N)C[C@H]12 | SLC6A2 | ligand displacement, radioligand |  | EC50 | 3.9 µM |
| COc1ccc(/C=C2\Cc3cc(OC)c(OC)cc3C2=O)cc1OC | CES2 | enzyme activity, inhibitor, fluorescence | with preincubation | IC50 | > 100 µM |
| O=C(CCNC(=O)CNC(=O)CC(c1ccccc1)(c1ccccc1)c1ccccc1)NC[C@@H]1CCCN(Cc2ccc(F)nc2)C1 | Muscarinic acetylcholine receptor M5 (CHRM5, Homo sapiens, UniProt P08912) | ligand displacement, radioligand | cell membranes | IC50 | > 30 µM |
| CC(C)[C@H](CN1CCc2ccccc2C1)NC(=O)c1c(Cl)cncc1Cl | Oprk1 | ligand displacement, radioligand |  | Ki | 12.5 µM |
| O=c1c(O[C@@H]2O[C@H](CO)[C@H](O)[C@H](O)[C@H]2O)c(-c2ccc(O)c(O)c2)oc2cc(O)cc(O)c12 | srtA (Staphylococcus aureus, UniProt Q2FV99) | binding, SPR |  | Kd | 19.5 µM |
| CC(=O)[C@H]1CC[C@H]2[C@@H]3CC=C4C[C@@H](O)CC[C@]4(C)[C@H]3CC[C@]12C | CES2 | enzyme activity, inhibitor, fluorescence | with preincubation | IC50 | > 100 µM |
| N#CC[C@@]12C[C@@H]1[C@@H](n1cnc3c(NCc4cccc(Cl)c4)nc(C#Cc4ccc(Cl)s4)nc31)[C@H](O)[C@@H]2O | SLC6A2 | ligand displacement, radioligand |  | Ki | 4.1 µM |
| COc1cc2c(cc1OC)C(=O)/C(=C/C1CCCCC1)C2 | CES2 | enzyme activity, inhibitor, fluorescence | with preincubation | IC50 | 2.42 µM |
| Cc1cccc(-c2nnc(N[C@@H](Cc3ccc(C#N)cc3)C(=O)N3CCc4ccccc43)o2)c1 | FPR1 | calcium signal, agonist |  | EC50 | 19.4 µM |
| OC[C@@]12C[C@@H]1[C@@H](n1cnc3c(N[C@@H](C4CCC4)C4CC4)nc(C#Cc4ccc(Cl)s4)nc31)[C@H](O)[C@@H]2O | SLC6A2 | ligand displacement, radioligand |  | Ki | 1.8 µM |
| COc1cc2c(cc1OC)C(=O)/C(=C/C1CCCC1)C2 | CES2 | enzyme activity, inhibitor, fluorescence | with preincubation | IC50 | 6.31 µM |
